Test results published in ChEMBL document CHEMBL2169781, “Discovery and biological evaluation of a novel class of dual microsomal prostaglandin E2 synthase-1/5-lipoxygenase inhibitors based on 2-[(4,6-diphenethoxypyrimidin-2-yl)thio]hexanoic acid” (J Med Chem, 2011).
Activity calls are given as the source filed them. The calls are words filed in the database; no cut-off is given here.

Columns and labels:
[1] = target: T1, Polyunsaturated fatty acid 5-lipoxygenase (Homo sapiens, UniProt P09917); assay: Inhibition of human recombinant 5-lipoxygenase-mediated product formation from arachidonic acid after 5 to 10 mins by HPLC analysis
T1 sequence (P09917 whole entry): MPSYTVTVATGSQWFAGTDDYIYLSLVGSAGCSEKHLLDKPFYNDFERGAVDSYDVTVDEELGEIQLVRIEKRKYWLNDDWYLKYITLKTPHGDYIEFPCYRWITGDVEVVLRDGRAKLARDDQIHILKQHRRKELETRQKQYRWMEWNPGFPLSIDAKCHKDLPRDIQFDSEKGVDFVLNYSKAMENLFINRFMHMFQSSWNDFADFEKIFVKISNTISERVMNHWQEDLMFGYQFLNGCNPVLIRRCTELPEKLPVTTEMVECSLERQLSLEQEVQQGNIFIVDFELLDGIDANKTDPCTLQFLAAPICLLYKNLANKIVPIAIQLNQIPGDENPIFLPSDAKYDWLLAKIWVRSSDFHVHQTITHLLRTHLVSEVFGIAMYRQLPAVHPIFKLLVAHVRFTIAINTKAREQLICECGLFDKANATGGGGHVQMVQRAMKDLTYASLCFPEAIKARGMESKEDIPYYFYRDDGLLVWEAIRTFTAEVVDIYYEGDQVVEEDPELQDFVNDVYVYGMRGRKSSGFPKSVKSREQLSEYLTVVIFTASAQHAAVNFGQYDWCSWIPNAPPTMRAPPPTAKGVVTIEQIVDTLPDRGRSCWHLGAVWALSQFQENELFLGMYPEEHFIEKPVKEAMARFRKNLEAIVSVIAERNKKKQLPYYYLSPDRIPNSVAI
How it was run: (§1)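 Human 5-LO expressed in E. coli BL21 (pT3-5LO) at 37 °C, purified and used at once. Enzyme (0.5 μg/mL in PBS/EDTA with 1 mM ATP) preincubated with compound 5–10 min at 4 °C, prewarmed 30 s at 37 °C, started with 2 mM CaCl₂ + 20 μM AA (±1 μM 13(S)-HpODE), 10 min at 37 °C, stopped with cold methanol, products by HPLC.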

[2] = target: T1, Polyunsaturated fatty acid 5-lipoxygenase; assay: Inhibition of 5-lipoxygenase-mediated 5(S)-H(p)ETE formation in fMLP-stimulated human PMNL incubated 10 mins prior to fMLP challenge
Prostaglandin E synthase = target: T2, Prostaglandin E synthase (Homo sapiens, UniProt O14684); assay: Inhibition of mPGES-1 in human IL-1beta-stimulated A549 cell microsomes assessed as reduction of PGE2 formation from PGH2 after 15 mins by RP-HPLC analysis; set-up: species or system Microsome
T2 sequence (O14684 whole entry): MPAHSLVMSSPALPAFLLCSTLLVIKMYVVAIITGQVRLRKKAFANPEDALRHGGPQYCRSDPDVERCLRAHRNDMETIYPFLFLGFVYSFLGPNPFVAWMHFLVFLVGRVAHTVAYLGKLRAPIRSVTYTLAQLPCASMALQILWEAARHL
How it was run: (§2)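 A549 cells in DMEM with 2% FCS for 16 h, induced with IL-1β (1 ng/mL) for 72 h, homogenized. Microsomal pellet (174 000 × g) diluted in 0.1 M potassium phosphate pH 7.4 with 2.5 mM glutathione, given compound or DMSO for 15 min. PGH₂ added (20 μM final), 1 min at 4 °C, stopped with FeCl₂/citric acid. PGE₂ by SPE and RP-HPLC (UV 195 nm), 11β-PGE₂ internal standard. Tested up to 10 μM; IC₅₀ reported only above 50% inhibition at 10 μM.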

[3] = target: T3, Polyunsaturated fatty acid 5-lipoxygenase (Homo sapiens) (UniProt P09917); assay: Inhibition of human recombinant 5-lipoxygenase-mediated product formation from arachidonic acid assessed as remaining activity at 1 uM after 5 to 10 mins by HPLC analysis; how it was run: as §1
T3 sequence (whole entry): T1 sequence (P09917 whole entry)

[4] = Cytotoxicity in human polymorphonuclear leukocytes assessed as cell viability at 10 uM after 30 mins by MTT assay
[5] = target: T3, Polyunsaturated fatty acid 5-lipoxygenase (Homo sapiens); assay: Inhibition of human recombinant 5-lipoxygenase-mediated product formation from arachidonic acid assessed as remaining activity at 10 uM after 5 to 10 mins by HPLC analysis; how it was run: as §1
[6] = target: Prostaglandin G/H synthase 1 (Ovis aries) (UniProt P05979); assay: Inhibition of ovine COX-1 mediated formation of 12-HHT from arachidonic acid assessed as remaining activity at 10 uM after 5 mins by HPLC analysis
[7] = target: Prostaglandin G/H synthase 2 (Homo sapiens) (UniProt P35354); assay: Inhibition of human recombinant COX-2 mediated formation of 12-HHT from arachidonic acid assessed as remaining activity at 10 uM after 5 mins by HPLC analysis
[8] = target: T4, Prostaglandin E synthase (Homo sapiens) (UniProt O14684); assay: Inhibition of mPGES-1 in human IL-1beta-stimulated A549 cell microsomes assessed as residual activity by measuring reduction of PGE2 formation from PGH2 at 10 uM after 15 mins by RP-HPLC analysis; conditions: Microsome; how it was run: as §2
T4 sequence (whole entry): T2 sequence (O14684 whole entry)

[9] = target: T3, Polyunsaturated fatty acid 5-lipoxygenase (Homo sapiens); assay: Selectivity ratio of IC50 for human recombinant 5-lipoxygenase in cell-free system to IC50 for 5-lipoxygenase-mediated 5(S)-H(p)ETE formation in A23187-stimulated PMNL
[10] = target: T1, Polyunsaturated fatty acid 5-lipoxygenase; assay: Inhibition of 5-lipoxygenase-mediated 5(S)-H(p)ETE formation in A23187-stimulated human PMNL incubated 10 mins prior to A23187 challenge
[11] = system: Radical scavenging activity; assay: Antioxidant activity assessed as DPPH radical scavenging activity at 100 uM; format: functional
How it was run: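 Non-enzymatic radical scavenging test: reduction of 1,1-diphenyl-2-picrylhydrazyl (DPPH) measured with test compound up to 100 μM; ascorbic acid and L-cysteine run as reference reductants.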

[12] = target: T5, Polyunsaturated fatty acid lipoxygenase ALOX15 (Homo sapiens) (UniProt P16050); assay: Inhibition of 15-lipoxygenase in A23187-stimulated human PMNL assessed as reduction of 15(S)-H(P)ETE formation preincubated 15 mins by RP-HPLC analysis in presence of exogenous arachidonic acid
T5 sequence (whole entry): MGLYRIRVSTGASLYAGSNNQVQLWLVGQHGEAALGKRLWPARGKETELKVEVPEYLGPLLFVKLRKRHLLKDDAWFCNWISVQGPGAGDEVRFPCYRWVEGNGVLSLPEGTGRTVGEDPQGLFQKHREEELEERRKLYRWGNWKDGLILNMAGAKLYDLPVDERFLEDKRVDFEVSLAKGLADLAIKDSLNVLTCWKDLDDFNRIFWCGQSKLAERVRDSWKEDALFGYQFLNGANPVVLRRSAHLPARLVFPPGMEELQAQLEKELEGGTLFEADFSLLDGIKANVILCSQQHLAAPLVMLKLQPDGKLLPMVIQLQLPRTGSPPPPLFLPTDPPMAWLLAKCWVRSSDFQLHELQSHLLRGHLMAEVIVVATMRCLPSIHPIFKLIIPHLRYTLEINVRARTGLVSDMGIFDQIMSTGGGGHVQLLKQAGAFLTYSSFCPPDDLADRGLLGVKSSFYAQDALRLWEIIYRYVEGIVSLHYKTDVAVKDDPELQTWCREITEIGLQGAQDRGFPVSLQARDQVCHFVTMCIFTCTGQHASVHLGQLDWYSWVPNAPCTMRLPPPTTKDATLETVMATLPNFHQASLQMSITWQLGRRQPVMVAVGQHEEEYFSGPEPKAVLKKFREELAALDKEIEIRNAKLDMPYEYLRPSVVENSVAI
How it was run: (§3)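 Freshly isolated human PMNL (5 × 10⁶/mL in PBS pH 7.4 with 1 mg/mL glucose and 1 mM CaCl₂) preincubated with compound 15 min at 37 °C, then stimulated with 2.5 μM A23187 plus exogenous AA for 10 min at 37 °C. Stopped with methanol, PGB₁ added as internal standard, extracted, HPLC: 15(S)-H(p)ETE taken as 15-LO product, 12(S)-H(p)ETE as 12-LO product (platelet-type 12-LO from PMNL-adherent platelets).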

[13] = target: T6, Polyunsaturated fatty acid lipoxygenase ALOX12 (Homo sapiens) (UniProt P18054); assay: Inhibition of 12-lipoxygenase in A23187-stimulated human PMNL assessed as reduction of 12(S)-H(P)ETE formation preincubated 15 mins by RP-HPLC analysis in presence of exogenous arachidonic acid; how it was run: as §3
T6 sequence (whole entry): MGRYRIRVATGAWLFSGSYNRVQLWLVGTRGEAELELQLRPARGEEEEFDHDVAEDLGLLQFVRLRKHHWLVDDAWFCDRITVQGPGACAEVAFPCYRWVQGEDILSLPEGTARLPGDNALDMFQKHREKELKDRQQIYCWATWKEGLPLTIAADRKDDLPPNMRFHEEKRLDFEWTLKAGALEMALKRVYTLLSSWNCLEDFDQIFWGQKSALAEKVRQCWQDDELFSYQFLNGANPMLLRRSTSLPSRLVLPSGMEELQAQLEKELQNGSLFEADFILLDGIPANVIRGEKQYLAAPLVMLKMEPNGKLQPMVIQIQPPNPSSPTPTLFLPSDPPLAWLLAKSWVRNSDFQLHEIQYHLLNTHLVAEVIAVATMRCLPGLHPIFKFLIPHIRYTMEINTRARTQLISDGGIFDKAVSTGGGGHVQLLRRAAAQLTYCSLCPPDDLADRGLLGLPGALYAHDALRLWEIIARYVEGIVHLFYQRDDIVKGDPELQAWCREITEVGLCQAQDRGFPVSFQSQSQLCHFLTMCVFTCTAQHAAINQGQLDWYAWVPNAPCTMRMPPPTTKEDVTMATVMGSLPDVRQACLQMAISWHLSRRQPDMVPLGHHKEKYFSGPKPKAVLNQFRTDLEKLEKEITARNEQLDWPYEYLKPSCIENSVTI

CCCCC(Sc1nc(OCc2ccccc2)cc(OCc2ccccc2)n1)C(=O)O (stereo not drawn)
IC50 [1]: 5 µM | IC50 [2]: 1.8 µM | IC50 (Prostaglandin E synthase): 3.8 µM

CCC(Sc1nc(OCCc2ccccc2)cc(OCCc2ccccc2)n1)C(=O)O (stereo not drawn)
IC50 [1]: 9 µM | IC50 [2]: 2.8 µM | IC50 (Prostaglandin E synthase): 7.3 µM

CC(C)c1ccc2c(c1)c(SC(C)(C)C)c(CC(C)(C)C(=O)O)n2Cc1ccc(Cl)cc1
inhibition [3]: inactive

CCCCC(Cc1cc(OCCc2ccccc2)ccc1OCCc1ccccc1)C(=O)O (stereo not drawn)
IC50 [1]: > 10 µM | IC50 [2]: 0.9 µM | Activity [4]: Non-toxic | Activity [5]: 65.5% | IC50 (Prostaglandin E synthase): 2.4 µM | Activity [6]: 63.8% | Activity [7]: 66.5%

CCCCC(Cc1ccc(OCCc2ccccc2)cc1OCCc1ccccc1)C(=O)O (stereo not drawn)
IC50 [1]: > 10 µM | IC50 [2]: > 10 µM | Activity [4]: Non-toxic | Activity [5]: 85.6% | IC50 (Prostaglandin E synthase): > 10 µM | Activity [6]: 99.1% | Activity [8]: 90.1% | Activity [7]: 110%

CCCCC(Oc1cc(OCCc2ccccc2)cc(OCCc2ccccc2)c1)C(=O)O (stereo not drawn)
Ratio IC50 [9]: > 20 | IC50 [1]: > 10 µM | Activity [4]: Non-toxic | IC50 (Prostaglandin E synthase): 3.4 µM | Activity [6]: 71.6% | Activity [7]: 92.5% | IC50 [10]: 0.6 µM

CCCC/C(=C\c1cccc(OCCc2ccccc2)c1OCCc1ccccc1)C(=O)O
IC50 [1]: > 10 µM | IC50 [2]: 0.8 µM | Activity [4]: Non-toxic | Activity [5]: 91.3% | IC50 (Prostaglandin E synthase): 1.1 µM | Activity [6]: 86.8% | Activity [7]: 113%

CCCC/C(=C\c1cc(OCCc2ccc(C(F)(F)F)cc2)ccc1OCCc1ccc(C(F)(F)F)cc1)C(=O)O
Ratio IC50 [9]: > 20 | IC50 [1]: > 10 µM | Activity [4]: Non-toxic | Activity [5]: 55.6% | IC50 (Prostaglandin E synthase): 3.5 µM | Activity [6]: 81% | Activity [7]: 102% | IC50 [10]: 0.3 µM

CCCC/C(=C\c1cc(OCCc2ccccc2)ccc1OCCc1ccccc1)C(=O)O
IC50 [1]: > 10 µM | IC50 [2]: 0.9 µM | Activity [4]: Non-toxic | Activity [5]: 78.2% | IC50 (Prostaglandin E synthase): 1.5 µM | Activity [6]: 68% | Activity [7]: 94.4%

CCCC/C(=C\c1cc(OCCC2CCCCC2)ccc1OCc1ccc(C(F)(F)F)cc1)C(=O)O
Ratio IC50 [9]: > 20 | IC50 [1]: 10 µM | Activity [4]: Non-toxic | Activity [5]: 55.5% | IC50 (Prostaglandin E synthase): > 10 µM | Activity [6]: 92.3% | Activity [8]: 74% | Activity [7]: 106% | IC50 [10]: 0.4 µM

N[C@@H](CS)C(=O)O
Activity [11]: Active

CCCCC(Sc1nc(OCCc2ccc(OC(F)(F)F)cc2)cc(OCCc2ccc(OC(F)(F)F)cc2)n1)C(=O)O (stereo not drawn)
Ratio IC50 [9]: > 20 | IC50 [1]: > 10 µM | Activity [5]: 56.4% | IC50 (Prostaglandin E synthase): > 10 µM | Activity [8]: 88.3% | IC50 [10]: 0.5 µM

Cc1ccc(-c2cc(C(F)(F)F)nn2-c2ccc(S(N)(=O)=O)cc2)cc1
inhibition [12]: inactive | inhibition [13]: inactive

CCCCC(Sc1nc(OCCc2ccc(OC)cc2)cc(OCCc2ccc(OC)cc2)n1)C(=O)O (stereo not drawn)
Ratio IC50 [9]: > 20 | IC50 [1]: 7 µM | IC50 (Prostaglandin E synthase): > 10 µM | Activity [8]: 63.7% | IC50 [10]: 0.3 µM

O=C1O[C@H]([C@@H](O)CO)C(O)=C1O
Activity [11]: Active

O=C(O)C(Sc1nc(OCCc2ccccc2)cc(OCCc2ccccc2)n1)c1ccccc1 (stereo not drawn)
IC50 [1]: 4.9 µM | IC50 [2]: 0.8 µM | IC50 (Prostaglandin E synthase): 1.2 µM
